Experimental data as given in ChEMBL document CHEMBL2202986, “Guaianolide sesquiterpene lactones, a source to discover agents that selectively inhibit acute myelogenous leukemia stem and progenitor cells” (J Med Chem, 2012).

Experiments:
[1] = Cytotoxicity against human leukemia stem/progenitor cells assessed as cell viability at 0.5 uM after 18 hrs by annexin-V labeling-based flow cytometry; type: functional; conditions: read-out: Activity
Summary of the method: (§1)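 Primary leukemia cells from AML patient blood were treated for 18 h in serum-free IMDM, then stained with CD34-APC and CD38-PECy7 for 30 min. After washing in cold PBS, cells were labelled with Annexin-V–FITC/PI for 15 min at room temperature and read by flow cytometry. Viability of total and CD34⁺ cells was normalized to untreated controls (mean, SD).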

[2] = Reduction in colony forming units of leukemia stem/progenitor cells at 0.1 uM after 15 to 20 days; type: functional, Homo sapiens
Summary of the method: (§2)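 Mononuclear cells from AML patient […] were exposed to drug for 18 h in serum-free IMDM, then plated in triplicate in M3434 methylcellulose. Total colonies (CFC-Mix, CFC-GM, CFC-G, CFC-M, BFU-E) were scored by morphology after 15−20 days.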

[3] = Reduction in colony forming units of leukemia stem/progenitor cells at 0.05 uM after 15 to 20 days; type: functional, Homo sapiens; summary of the method: as §2
[4] = Cytotoxicity against human leukemia stem/progenitor cells assessed as viable CD34+ cells at 0.5 uM after 18 hrs by annexin-V labeling-based flow cytometry; type: functional, CD34+ cell; summary of the method: as §1
[5] = Cytotoxicity against human leukemia stem/progenitor cells assessed as cell viability at 0.1 uM after 18 hrs by annexin-V labeling-based flow cytometry; type: functional; conditions: in the assay text read “leukemia cells” for “leukemia stem/progenitor cells”, read-out: Activity; summary of the method: as §1
[6] = Cytotoxicity against human HL60/A cells after 18 hrs by annexin-V labeling-based flow cytometry; type: functional, cell-based
HL-60 = assay: Cytotoxicity against human HL60 cells after 18 hrs by annexin-V labeling-based flow cytometry; type: functional, cell-based; conditions: HL-60, 18 h
[7] = Cytotoxicity against human leukemia stem/progenitor cells assessed as viable CD34+ cells at 0.1 uM after 18 hrs by annexin-V labeling-based flow cytometry; type: functional, CD34+ cell; summary of the method: as §1
[8] = Antitumor activity against human leukemia stem/progenitor cells xenografted in NOD/SCID mouse assessed as survival time at 1 mg/kg, iv administered every other day total of four doses starting from 8 weeks post grafting (reference value: 43 days)

COc1cccc2c1C(=O)c1c(O)c3c(c(O)c1C2=O)C[C@@](O)(C(=O)CO)C[C@@H]3O[C@H]1C[C@H](N)[C@H](O)[C@H](C)O1 [DOXORUBICIN]
viability at 0.5 µM [1]: 49.1% | CFU [2]: 170 | CFU [3]: 165 | Activity [4]: 49.1% | viability at 0.1 µM [5]: 37.6% | IC50 [6]: 6.7 µM | IC50 (HL-60): 0.05 µM | Activity [7]: 115% | Survival [8]: 22 days
